Non-standard residues stand in square brackets, D forms with d. Residues, ends and D or L forms follow the SMILES beside them. *: point of attachment. NMeR = CN[C@@H](CCCNC(=N)N)C(=O)O; NMeK = CN[C@@H](CCCCN)C(=O)O; NMeNle = CCCC[C@H](NC)C(=O)O; Phg = N[C@H](C(=O)O)c1ccccc1; dNle = CCCC[C@@H](N)C(=O)O; Nle = CCCC[C@H](N)C(=O)O; Bz = O=C(c1ccccc1)*
Experiment: Inhibition of West Nile virus NS3 protease
Summary of the method: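 Enzyme: WNV CF40-gly-NS3pro187 conjugate at 50 nM, preincubated with a range of inhibitor concentrations for 30 min at 37 °C. Buffer: 50 mM Tris pH 8.5 with 1 mM CHAPS. Reaction started with 20 µM Bz-nKRR-AMC. Fluorescence (ex 385/em 465 nm) followed continuously. IC50 from nonlinear fit of initial velocities, each point in duplicate within a single experiment.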

SMILES | IC50 [µM]
C[C@H](NC(=O)c1ccccc1)C(=O)N[C@@H](CCCCN)C(=O)N[C@@H](CCCNC(=N)N)C(=O)N[C@H](C=O)CCCNC(=N)N (Bz-AKRR-aldehyde) | 0.7
CCCC[C@H](NC(=O)c1ccccc1)C(=O)N[C@@H](CCCCN)C(=O)N[C@@H](CCCNC(=N)N)C(=O)N[C@H](C=O)Cc1cnc[nH]1 (Bz-[Nle]KRH-aldehyde) | 43.1
CCCC[C@H](NC(=O)c1ccccc1)C(=O)N[C@@H](CCCCN)C(=O)N[C@@H](CCCNC(=N)N)C(=O)N[C@H](C=O)c1ccccc1 (Bz-[Nle]KR[Phg]-aldehyde) | 90.9
CCCC[C@H](NC(=O)c1ccccc1)C(=O)N1CCC[C@H]1C(=O)N[C@@H](CCCN=C(N)N)C(=O)N[C@H](C=O)CCCN=C(N)N (Bz-[Nle]PRR-aldehyde) | 14.3
CCCC[C@H](NC(=O)c1ccccc1)C(=O)N[C@@H](C)C(=O)N[C@@H](CCCNC(=N)N)C(=O)N[C@H](C=O)CCCNC(=N)N (Bz-[Nle]ARR-aldehyde) | 3.8
CCCC[C@H](NC(=O)c1ccccc1)C(=O)N[C@@H](CCCCN)C(=O)N[C@@H](CCCNC(=N)N)C(=O)N[C@H](C=O)Cc1ccccc1 (Bz-[Nle]KRF-aldehyde) | 110
CCCC[C@H](NC(=O)c1ccccc1)C(=O)N[C@@H](Cc1ccccc1)C(=O)N[C@@H](CCCNC(=N)N)C(=O)N[C@H](C=O)CCCNC(=N)N (Bz-[Nle]FRR-aldehyde) | 4.2
CCCC[C@H](NC(=O)c1ccccc1)C(=O)N[C@@H](CCCCN)C(=O)N[C@@H](CCCNC(=N)N)C(=O)N[C@H](C=O)CCCNC(=N)N (Bz-[Nle]KRR-aldehyde) | 4.1
CCCC[C@H](NC(=O)c1ccccc1)C(=O)N[C@@H](CCCCN)C(=O)N[C@@H](CCCN=C(N)N)C(=O)N[C@H](C=O)Cc1c[nH]c2ccccc12 (Bz-[Nle]KRW-aldehyde) | 10
CCCC[C@H](NC(=O)c1ccccc1)C(=O)N[C@@H](CCCCN)C(=O)N[C@@H](Cc1ccccc1)C(=O)N[C@H](C=O)CCCNC(=N)N (Bz-[Nle]KFR-aldehyde) | 108

Results, then the compound that gave them:

IC50 [µM] | SMILES
4.6 | CCCC[C@H](NC(=O)c1ccccc1)C(=O)N[C@@H](CCCCN)C(=O)N[C@@H](CCCN=C(N)N)C(=O)N[C@@H](C)C=O (Bz-[Nle]KRA-aldehyde)
262 | CCCC[C@H](NC(=O)c1ccccc1)C(=O)N[C@@H](CCCCN)C(=O)N[C@@H](C)C(=O)N[C@H](C=O)CCCN=C(N)N (Bz-[Nle]KAR-aldehyde)
23.8 | CCCC[C@H](NC(=O)c1ccccc1)C(=O)N[C@H](CCCCN)C(=O)N[C@@H](CCCN=C(N)N)C(=O)N[C@H](C=O)CCCN=C(N)N (Bz-[Nle][dK]RR-aldehyde)
57.7 | CCCC[C@H](NC(=O)c1ccccc1)C(=O)N[C@@H](CCCCN)C(=O)N[C@@H](CCCNC(=N)N)C(=O)N[C@H](C=O)CCCCN (Bz-[Nle]KRK-aldehyde)
2.6 | CCCC[C@@H](NC(=O)c1ccccc1)C(=O)N[C@@H](CCCCN)C(=O)N[C@@H](CCCN=C(N)N)C(=O)N[C@H](C=O)CCCN=C(N)N (Bz-[dNle]KRR-aldehyde)
1.9 | CCCC[C@H](NC(=O)c1ccccc1)C(=O)N[C@@H](CCCCN)C(=O)N[C@@H](CCCCN)C(=O)N[C@H](C=O)CCCNC(=N)N (Bz-[Nle]KKR-aldehyde)
129 | CCCC[C@H](NC(=O)c1ccccc1)C(=O)N[C@@H](CCCCN)C(=O)N[C@H](CCCN=C(N)N)C(=O)N[C@H](C=O)CCCN=C(N)N (Bz-[Nle]K[dR]R-aldehyde)
14 | CCCC[C@H](NC(=O)c1ccccc1)C(=O)N[C@@H](CCCCN)C(=O)N[C@@H](CCCN=C(N)N)C(=O)N[C@@H](C=O)CCCN=C(N)N (Bz-[Nle]KR[dR]-aldehyde)
9.3 | CCCC[C@@H](C(=O)N[C@@H](CCCCN)C(=O)N[C@@H](CCCN=C(N)N)C(=O)N[C@H](C=O)CCCN=C(N)N)N(C)C(=O)c1ccccc1 (Bz-[NMeNle]KRR-aldehyde)
73.6 | CCCC[C@H](NC(=O)c1ccccc1)C(=O)N(C)[C@@H](CCCCN)C(=O)N[C@@H](CCCN=C(N)N)C(=O)N[C@H](C=O)CCCN=C(N)N (Bz-[Nle][NMeK]RR-aldehyde)
57.8 | CCCC[C@H](NC(=O)c1ccccc1)C(=O)N[C@@H](CCCCN)C(=O)N(C)[C@@H](CCCN=C(N)N)C(=O)N[C@H](C=O)CCCN=C(N)N (Bz-[Nle]K[NMeR]R-aldehyde)
1.2 | NCCCC[C@H](NC(=O)[C@H](Cc1ccccc1)NC(=O)c1ccccc1)C(=O)N[C@@H](CCCN=C(N)N)C(=O)N[C@H](C=O)CCCN=C(N)N (Bz-FKRR-aldehyde)

Reference: ChEMBL document CHEMBL1137311, “Peptide inhibitors of West Nile NS3 protease: SAR study of tetrapeptide aldehyde inhibitors” (J Med Chem, 2006)
